MDM2 E3 inh: Mdm2 E3 ligase (human) inhibition | Q00987 | cell-based MDM2 ubiquitination luciferase reporter, 2 h; 0 = plate control, 100 = twice control, blank-subtracted | signal enhancement, % at 5 µM | 0.11% of 210,000 active | AID 1230;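 active means signal enhancement of 30% or more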;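 further: luminescence tracks abundance of the self-degrading MDM2-luciferase fusion protein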
Target sequence (Q00987 whole entry, looked up, the tested form may be a part): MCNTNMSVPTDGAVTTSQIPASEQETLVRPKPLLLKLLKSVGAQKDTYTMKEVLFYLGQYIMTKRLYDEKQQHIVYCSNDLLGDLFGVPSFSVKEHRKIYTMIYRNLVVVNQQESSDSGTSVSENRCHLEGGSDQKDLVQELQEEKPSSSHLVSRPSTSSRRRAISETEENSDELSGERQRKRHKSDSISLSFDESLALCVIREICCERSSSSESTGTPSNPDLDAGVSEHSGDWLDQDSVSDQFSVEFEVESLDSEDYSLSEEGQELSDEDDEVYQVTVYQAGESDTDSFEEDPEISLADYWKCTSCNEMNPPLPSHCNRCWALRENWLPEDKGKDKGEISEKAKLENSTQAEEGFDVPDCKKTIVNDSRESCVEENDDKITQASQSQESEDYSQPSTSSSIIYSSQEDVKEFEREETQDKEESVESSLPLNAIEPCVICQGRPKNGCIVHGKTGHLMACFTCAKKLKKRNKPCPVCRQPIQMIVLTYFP
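Buffer or medium: Cells held in DMEM | Assay system: Stable mammalian line carrying autodegrading MDM2–luciferase fusion reporter | Quantity: 2000 cells/well | Times: 4 h settle plus 2 h compound, 37 °C | Doses: One concentration, 5 µM, with 0.2% DMSO | Technique: Luminescence with SteadyLite reagent, 15 min at room temperature | Benchmarks: Plate controls and plate blanks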
Yeast lifespan up: yeast lifespan extension. S. cerevisiae growth with nicotinamide, OD615; deaD strain in restrictive glucose medium. inhibition of the nicotinamide effect, % at 10 µM. 0.68% of 130,000 active. AID 775;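 active means inhibition above a set limit, placed 3 SD over the median of all compounds, cut at about 26% in these data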;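 further: 0% = nicotinamide-treated wells and 100% = cells grown without nicotinamide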
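Assay system: engineered S. cerevisiae DeaD replicative-lifespan strain, galactose-grown log-phase cells; Buffer or medium: CSMM-D glucose medium, restrictive; Probe or stimulus: nicotinamide 1.5 mM; Compound: single dose 10 µM compound, 0.25% DMSO; Schedule: 4 h preincubation then 48 h treatment at 30 °C; Technique: OD615 measurement.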
Measles CPE: protection of cells from measles virus. Measles virus-infected cells, CPE protection, absorbance. protection (pct of control), % at 4 µM. 1.5% of 140,000 active. AID 841; in the data active means protection mostly above about 24%, no sharp cut-off; inactive means mostly below about 26%
INS promoter inh: TRM-6 insulin promoter activity inhibition; TRM-6 cells, insulin promoter-eGFP reporter, imaging; reporter expression induced with tamoxifen; inhibition, % at 2 µM; 0.9% of 130,000 active;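 active means inhibition above the mean plus 3 SD, with well images judged a real hit on visual review, cut at about 60% in these data, passing the limit was not always enough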
RAM network inh: yeast RAM network inhibition | S. cerevisiae dse1pr::URA3 reporter, 5-FOA growth OD615, 2 d; analog-sensitive cbk1-as2 kinase mutant strain | inhibition, % at 50 µM | 1.8% of 190,000 active | AID 868;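 active means inhibition above a set limit, 3 SD over mean compound inhibition, cut at about 8.4% in these data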;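 further: 0% = DMSO-only wells with no growth and 100% = 10 µM 1-NA-PP1 full growth; inhibition rescues growth on 5-FOA so higher OD means more RAM inhibition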
Yeast growth inh: reduces growth of yeast BB579 in restrictive medium | S. cerevisiae BB579 growth, OD615, 48 h | inhibition, % at 10 µM | AID 804 | 0.51% of 140,000 active;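 active means inhibition above a set limit, 3 SD over the mean compound inhibition, cut at about 44% in these data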
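System: DeaD yeast strain BB579; buffer or medium: CSMM-D dextrose restrictive medium; technique: OD at 615 nm; schedule: 4 h cell preincubation, 48 h compound exposure, 30 °C humidified; doses: single 10 µM dose; controls: amphotericin B 10 µg/mL, positive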
* = called active by the depositor. In the library only some 4% were active in any assay of this set; here they are far more common.

`COc1ccc(OCCn2c(C)c(/C=N/n3cnnc3)c3ccccc32)cc1` gave MDM2 E3 inh 6, Yeast lifespan up -5, Measles CPE 17, INS promoter inh 14, RAM network inh 10.0* and Yeast growth inh -25.
Screening C=CCN=C(NC#N)SCC(=O)c1cccc(OC)c1 returned MDM2 E3 inh -18, Yeast lifespan up -19, Measles CPE 3, RAM network inh -1 and Yeast growth inh -22.
O=C(NCC(=O)N(c1ccc2c(c1)OCO2)C(C(=O)NC1CCCC1)c1cccs1)c1ccco1 (stereo not given) was read as MDM2 E3 inh 4, Yeast lifespan up -26, Measles CPE 66*, INS promoter inh -48, RAM network inh 3 and Yeast growth inh -36.
Cc1cccc(NC(=O)C2NC(=O)CC2c2ccccc2)c1C (stereo not given) was read as MDM2 E3 inh -7, Yeast lifespan up -3, Measles CPE 3, RAM network inh 1 and Yeast growth inh -71.
Cc1cc(NS(=O)(=O)c2ccc(NC(=O)c3cc4c(=O)n5ccccc5nc4s3)cc2)nc(C)n1 was read as MDM2 E3 inh -10, INS promoter inh -121 and RAM network inh 9.0*.
Brc1ccc2c(c1)OCCOCCOCCOCCOCCO2 was read as MDM2 E3 inh -11, Yeast lifespan up 14, Measles CPE 5, RAM network inh 0 and Yeast growth inh -53.
C/C=N/NC(=O)CCNC(=O)c1ccccc1 was read as MDM2 E3 inh -1, Yeast lifespan up 3, Measles CPE 4, RAM network inh 0 and Yeast growth inh -53.
Nc1cc(C(=O)O)c(Oc2ccc(Cl)cc2Cl)cc1C(=O)O was read as MDM2 E3 inh -5, Yeast lifespan up 6, Measles CPE 7, INS promoter inh 67*, RAM network inh -1 and Yeast growth inh -10.
`COc1cc(/C=C2\SC(=O)N(CCN)C2=O)ccc1OS(=O)(=O)c1cc(C)ccc1C` gave MDM2 E3 inh -12 and RAM network inh 8.5*.
Cn1c(SCc2ccccc2)nnc1-c1cccs1 was read as MDM2 E3 inh -4, Yeast lifespan up -21, Measles CPE 10, INS promoter inh 3, RAM network inh -1 and Yeast growth inh -29.
C=CCc1ccccc1OCCSc1nc2ccc([N+](=O)[O-])cc2s1 was read as MDM2 E3 inh -3, Yeast lifespan up 4, Measles CPE 15, INS promoter inh -81, RAM network inh 11* and Yeast growth inh -14.
`Cc1ccc(/C=C(\CCC(=O)O)c2nc3ccccc3s2)cc1[N+](=O)[O-]` gave MDM2 E3 inh 4, Yeast lifespan up 4, Measles CPE 6, INS promoter inh 2, RAM network inh 10.0* and Yeast growth inh -38.
For CCOC(=O)CCc1c(C)n[nH]c1C the results were MDM2 E3 inh -2, INS promoter inh -27 and RAM network inh 1.
Screening O=C(NNC(=O)c1ccco1)c1cccc([N+](=O)[O-])c1 returned MDM2 E3 inh -15, Yeast lifespan up -4, Measles CPE 2, RAM network inh 0 and Yeast growth inh -20.
For CNC(=S)N/N=C1\CC(c2ccccc2)Oc2ccccc21 (stereo not given) the results were MDM2 E3 inh -3, INS promoter inh 11 and RAM network inh 6.
Screening Cn1c(SCc2ccc(F)cc2)nnc1-c1cccs1 returned MDM2 E3 inh -8, Yeast lifespan up -10, Measles CPE 7, INS promoter inh 71*, RAM network inh 0 and Yeast growth inh -56.
For COC(=O)c1ccc(N2C(=O)CC(N3CCOCC3)C2=O)cc1 (stereo not given) the results were MDM2 E3 inh -12, Yeast lifespan up -4, Measles CPE 40*, RAM network inh 2 and Yeast growth inh -50.
Cc1ccc(C)c(SCC(=O)Nc2cc(C)nn2-c2ccc(F)cc2)c1 was read as MDM2 E3 inh -15, Yeast lifespan up 1, Measles CPE 10, RAM network inh 8.6* and Yeast growth inh -9.
Cc1cc(C)c2c(-n3cccc3)nn(CC#N)c2n1 was read as MDM2 E3 inh -14, Yeast lifespan up -5, Measles CPE 6, INS promoter inh 27, RAM network inh 1 and Yeast growth inh -29.
COc1ccc(Cl)cc1NC(=O)c1ccoc1C was read as MDM2 E3 inh -6, Yeast lifespan up -8, Measles CPE 11, INS promoter inh -54, RAM network inh 1 and Yeast growth inh -27.
`CCSc1nc2ccccc2n1S(=O)(=O)c1ccccc1` gave MDM2 E3 inh -2, Yeast lifespan up -11, Measles CPE 14, RAM network inh 1 and Yeast growth inh 46*.
For CN(C)c1cc[n+](CC(=O)Nc2cc(C(F)(F)F)ccc2Cl)cc1 the results were MDM2 E3 inh -14, Yeast lifespan up -1, Measles CPE 64*, INS promoter inh -33, RAM network inh 0 and Yeast growth inh -22.
Cn1ncc(N=Cc2ccc([N+](=O)[O-])cc2)c1C(=O)N1CCOCC1 was read as MDM2 E3 inh -36, Yeast lifespan up -8, Measles CPE 25, INS promoter inh -7, RAM network inh -1 and Yeast growth inh 9.
C=CCN1C(=O)/C(=C\C=C2\N(C)c3ccccc3C2(C)C)SC1=S was read as MDM2 E3 inh 1, Yeast lifespan up -1, Measles CPE 5, INS promoter inh inactive, RAM network inh 1 and Yeast growth inh -38.
`O=C(C1COc2ccccc2O1)N1CCOCC1` (stereo not given) gave MDM2 E3 inh -6, Yeast lifespan up -7, Measles CPE 13, INS promoter inh 21, RAM network inh 1 and Yeast growth inh -21.
Screening S=c1[nH]nc(-c2cccc(Cl)c2)n1/N=C/c1ccc(-c2ccccc2Br)o1 returned MDM2 E3 inh 0.
CCOC(=O)c1c(C)nc2c(c1-c1cc(OC)c(OC)c(OC)c1)C(=O)c1ccccc1-2 was read as MDM2 E3 inh -17, Yeast lifespan up 3, Measles CPE 29, INS promoter inh 1, RAM network inh -1 and Yeast growth inh -36.
O=C(Cc1c(F)cccc1Cl)NCCCn1ccnc1 was read as MDM2 E3 inh -11, Yeast lifespan up -8, Measles CPE 45*, RAM network inh 0 and Yeast growth inh -7.
Screening COc1cc(/C=N\NC(=O)CNC(=O)C2COc3ccccc3O2)ccc1O (stereo not given) returned MDM2 E3 inh -9, Yeast lifespan up -8, Measles CPE 30*, RAM network inh 0 and Yeast growth inh 8.
CN1/C(=C\C(=O)c2cccc(S(=O)(=O)N3CCCCC3)c2)C(C)(C)c2ccccc21 was read as MDM2 E3 inh 18, Yeast lifespan up 3, Measles CPE 4, INS promoter inh -9, RAM network inh 7 and Yeast growth inh -13.
`CCN(CC)S(=O)(=O)c1ccc(NC(=O)CSc2cccc[n+]2[O-])cc1` gave MDM2 E3 inh -5, Yeast lifespan up -5, Measles CPE 4, INS promoter inh -35, RAM network inh -1 and Yeast growth inh 65*.

Screening data as filed in PubChem BioAssay.
